We go through 10 compounds from ChEMBL document CHEMBL1130045, “7-Spiroindanyl derivatives of naltrexone and oxymorphone as selective ligands for delta opioid receptors” (J Med Chem, 1997).

Test [1] is filed under the species Cavia porcellus. Nature of the test: Compound was tested for agonistic activity on the electrically stimulated guinea pig ileum (GPI). The test is classed as functional, organism-based.
Test [2] is filed under the species Mus musculus. Nature of the test: Compound was tested for agonistic activity on the electrically stimulated mouse vas deferens (MVD). It counts as functional, organism-based.
Test [3] addresses Kappa-type opioid receptor (Mus musculus, UniProt P33534). Nature of the test: […]. It counts as functional. Summed up:
(§1)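 Competition binding in ICR mouse brain membranes, using a modified Werling procedure. Radioligands are [3H]naltrindole for δ, [3H]DAMGO for μ and [3H]U69593 for κ. Ki values are derived from the competition curves.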

The target in test [4] is Mu-type opioid receptor (Mus musculus, UniProt P42866). Nature of the test: […]. The test is classed as functional. The method in brief:
as §1

Test [5] deals with T1, Delta-type opioid receptor (Mus musculus, UniProt P32300). Nature of the test: […]. It counts as functional. The method in brief:
as §1

Test [6] deals with Mu-type opioid receptor (Mus musculus) (UniProt P42866). Nature of the test: Compound was tested for its ability to antagonize the antinociceptive effect of morphine (mu opioid receptor agonist) in mice. The test is classed as functional. Summed up:
(§2)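 Tail-flick antinociception in ICR mice. Antagonist is given icv at 5 or 10 nmol, timed so its 20 min peak effect falls at the centre of the observation period. Agonists are DPDPE and DSLET icv, and morphine sc. Read-out is the agonist ED50 with antagonist divided by the control ED50, with 95% confidence limits.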

In test [7] the target is Kappa-type opioid receptor (Mus musculus) (UniProt P33534). Nature of the test: Compound was tested for its ability to antagonize the antinociceptive effect of U-69,594 (kappa opioid receptor agonist) in mice. The test is classed as functional.
Test [8] deals with Delta-type opioid receptor (Mus musculus) (UniProt P32300). Nature of the test: Compound was tested for its ability to antagonize the antinociceptive effect of DSLET (delta-2 opioid receptor agonist) in mice. It counts as functional. The method in brief:
as §2

For test [9] the target is unchanged. Nature of the test: Compound was tested for its ability to antagonize the antinociceptive effect of DPDPE (delta-1 opioid receptor agonist) in mice. The test is classed as functional. Summed up: as §2
The target of test [10] is Mu-type opioid receptor (Cavia porcellus) (UniProt P97266). Nature of the test: Antagonist activity against electrically stimulated guinea pig ileum using morphine (M) as mu opioid receptor agonist. It counts as functional, tissue-based. The method in brief:
(§3)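 Electrically stimulated guinea pig ileum (morphine, μ; ethylketazocine, κ) or mouse vas deferens (DADLE, δ). The test ligand is incubated with the tissue for 15 min, then the agonist curve is run with 100 nM antagonist present. Read-out is the IC50 ratio: agonist IC50 with antagonist divided by the control IC50 in the same preparation. Three or more replicates.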

The species entered for test [11] is Mus musculus. Nature of the test: Compound was tested for agonistic activity on the electrically stimulated mouse vas deferens (MVD) at 1 uM. It counts as functional.
The target in test [12] is Opioid receptors; mu & delta (Homo sapiens) (UniProt P41143+P35372). Nature of the test: Antagonist selectivity ratio measured as delta IC50 to that of mu receptor IC50 values. The test is classed as functional. The method in brief: (§4)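 Derived from the tissue antagonism data. The δ IC50 ratio (DADLE, mouse vas deferens) is divided by the μ (morphine) or κ (ethylketazocine) IC50 ratio from guinea pig ileum, each ratio measured at 100 nM antagonist. An IC50 ratio below unity is set to a minimum of 1 in the calculation.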

The species entered for test [13] is Mus musculus. Nature of the test: Compound was tested for the antagonist activity on the electrically stimulated mouse vas deferens using DADLE as delta opioid receptor agonist. It counts as functional. The method in brief: as §3
For test [14], the species on record is Cavia porcellus. Nature of the test: Compound was tested for agonistic activity on the electrically stimulated guinea pig ileum (GPI) at 1 uM. The test is classed as functional.
Test [15] addresses Opioid receptors; mu & kappa (Homo sapiens) (UniProt P41145+P35372). Nature of the test: Antagonist selectivity ratio measured as delta IC50 to that of mu kappa IC50 values. It counts as functional. Summed up:
as §4

The target in test [16] is Kappa-type opioid receptor (Cavia porcellus) (UniProt P41144). Nature of the test: Antagonist activity against electrically stimulated guinea pig ileum using ethylketazocine (EK) as kappa opioid receptor agonist. It counts as functional, tissue-based. Summed up:
as §3

The target of test [17] is Delta-type opioid receptor (Homo sapiens, UniProt P41143). Nature of the test: […]. The test is classed as functional.
The target of test [18] is Kappa-type opioid receptor (Homo sapiens, UniProt P41145). Nature of the test: […]. The test is classed as functional.
In test [19] the target is Mu-type opioid receptor (Homo sapiens, UniProt P35372). Nature of the test: […]. It counts as functional.
In test [20] the target is T1, Delta-type opioid receptor. Nature of the test: The compound tested for […] against [3H]- NT1 (Opioid receptor delta 1) opioid receptor. The method in brief: as §1

Molecules are shown by their SMILES.

Sequence of Kappa-type opioid receptor (Cavia porcellus) (P41144 whole entry): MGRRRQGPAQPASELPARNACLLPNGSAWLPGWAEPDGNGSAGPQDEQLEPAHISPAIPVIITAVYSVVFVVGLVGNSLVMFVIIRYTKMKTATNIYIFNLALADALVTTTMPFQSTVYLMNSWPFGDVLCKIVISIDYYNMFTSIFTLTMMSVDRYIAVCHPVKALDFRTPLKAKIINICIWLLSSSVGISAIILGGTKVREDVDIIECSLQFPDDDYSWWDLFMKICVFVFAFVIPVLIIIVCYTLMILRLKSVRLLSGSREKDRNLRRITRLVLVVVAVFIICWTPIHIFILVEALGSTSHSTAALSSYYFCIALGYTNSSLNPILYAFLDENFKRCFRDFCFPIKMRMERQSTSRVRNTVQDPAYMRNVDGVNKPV
T1 sequence (P32300 whole entry): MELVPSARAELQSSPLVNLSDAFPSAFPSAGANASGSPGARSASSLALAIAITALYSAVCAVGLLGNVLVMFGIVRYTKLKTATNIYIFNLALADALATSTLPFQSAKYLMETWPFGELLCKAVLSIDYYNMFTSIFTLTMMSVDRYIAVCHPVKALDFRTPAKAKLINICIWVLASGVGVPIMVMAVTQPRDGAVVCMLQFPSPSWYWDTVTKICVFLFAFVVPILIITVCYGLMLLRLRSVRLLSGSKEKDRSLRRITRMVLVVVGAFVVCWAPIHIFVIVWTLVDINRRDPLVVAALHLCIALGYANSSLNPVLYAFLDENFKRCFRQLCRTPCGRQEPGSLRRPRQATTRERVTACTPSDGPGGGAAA
Sequence of Delta-type opioid receptor (Mus musculus) (P32300 whole entry): as above
Sequence of Opioid receptors; mu & kappa (Homo sapiens) (P35372 whole entry, looked up): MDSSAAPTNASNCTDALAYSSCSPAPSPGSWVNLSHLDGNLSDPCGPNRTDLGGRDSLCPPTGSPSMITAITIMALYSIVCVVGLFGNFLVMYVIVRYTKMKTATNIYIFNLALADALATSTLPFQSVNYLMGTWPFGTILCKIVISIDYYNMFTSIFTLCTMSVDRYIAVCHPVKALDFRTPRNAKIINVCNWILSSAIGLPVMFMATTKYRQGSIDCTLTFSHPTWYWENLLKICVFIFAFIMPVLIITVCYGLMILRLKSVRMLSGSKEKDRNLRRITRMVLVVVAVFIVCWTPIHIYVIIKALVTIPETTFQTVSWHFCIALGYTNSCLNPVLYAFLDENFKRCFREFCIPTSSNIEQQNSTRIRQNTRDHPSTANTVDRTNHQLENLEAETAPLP
Sequence of Opioid receptors; mu & kappa (Homo sapiens) (P41145 whole entry, looked up): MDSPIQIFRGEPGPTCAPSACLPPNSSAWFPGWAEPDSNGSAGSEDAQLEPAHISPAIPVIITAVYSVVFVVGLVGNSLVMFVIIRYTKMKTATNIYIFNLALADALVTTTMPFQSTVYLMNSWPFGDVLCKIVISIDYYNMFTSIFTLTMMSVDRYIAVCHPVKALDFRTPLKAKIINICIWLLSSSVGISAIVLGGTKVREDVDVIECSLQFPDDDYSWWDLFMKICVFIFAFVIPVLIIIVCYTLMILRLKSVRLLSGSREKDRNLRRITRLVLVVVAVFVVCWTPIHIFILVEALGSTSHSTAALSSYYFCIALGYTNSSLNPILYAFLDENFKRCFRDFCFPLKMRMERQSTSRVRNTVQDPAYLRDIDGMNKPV
Sequence of Opioid receptors; mu & delta (Homo sapiens) (P35372 whole entry, looked up): as the sequence (P35372 whole entry, looked up) above
Sequence of Opioid receptors; mu & delta (Homo sapiens) (P41143 whole entry, looked up): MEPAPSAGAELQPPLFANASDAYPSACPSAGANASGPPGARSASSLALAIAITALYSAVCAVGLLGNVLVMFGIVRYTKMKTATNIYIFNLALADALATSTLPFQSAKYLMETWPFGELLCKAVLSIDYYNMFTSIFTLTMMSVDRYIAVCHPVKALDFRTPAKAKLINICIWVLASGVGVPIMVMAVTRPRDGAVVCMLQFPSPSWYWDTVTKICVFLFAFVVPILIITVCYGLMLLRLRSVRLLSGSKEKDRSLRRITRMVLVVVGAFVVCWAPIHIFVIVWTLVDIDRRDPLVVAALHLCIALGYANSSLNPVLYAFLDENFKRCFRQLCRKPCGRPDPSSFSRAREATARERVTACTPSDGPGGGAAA
Sequence of Mu-type opioid receptor (Mus musculus, UniProt P42866) (P42866 whole entry): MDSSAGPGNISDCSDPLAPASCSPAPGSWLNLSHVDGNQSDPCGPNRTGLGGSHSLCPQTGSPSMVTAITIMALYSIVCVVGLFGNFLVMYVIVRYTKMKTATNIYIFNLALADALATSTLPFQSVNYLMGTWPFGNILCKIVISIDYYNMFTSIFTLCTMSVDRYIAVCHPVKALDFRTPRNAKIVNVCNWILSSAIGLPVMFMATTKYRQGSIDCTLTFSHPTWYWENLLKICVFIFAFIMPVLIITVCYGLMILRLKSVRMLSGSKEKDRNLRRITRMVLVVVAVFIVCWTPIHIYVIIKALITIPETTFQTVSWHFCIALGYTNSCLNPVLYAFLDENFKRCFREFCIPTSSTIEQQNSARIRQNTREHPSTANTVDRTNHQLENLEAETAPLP
Sequence of Mu-type opioid receptor (Mus musculus) (P42866 whole entry): as above
Sequence of Mu-type opioid receptor (Cavia porcellus) (P97266 whole entry): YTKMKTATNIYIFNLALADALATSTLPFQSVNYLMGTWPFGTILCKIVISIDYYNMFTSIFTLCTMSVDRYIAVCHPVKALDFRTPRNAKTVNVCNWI
Sequence of Kappa-type opioid receptor (Mus musculus) (P33534 whole entry): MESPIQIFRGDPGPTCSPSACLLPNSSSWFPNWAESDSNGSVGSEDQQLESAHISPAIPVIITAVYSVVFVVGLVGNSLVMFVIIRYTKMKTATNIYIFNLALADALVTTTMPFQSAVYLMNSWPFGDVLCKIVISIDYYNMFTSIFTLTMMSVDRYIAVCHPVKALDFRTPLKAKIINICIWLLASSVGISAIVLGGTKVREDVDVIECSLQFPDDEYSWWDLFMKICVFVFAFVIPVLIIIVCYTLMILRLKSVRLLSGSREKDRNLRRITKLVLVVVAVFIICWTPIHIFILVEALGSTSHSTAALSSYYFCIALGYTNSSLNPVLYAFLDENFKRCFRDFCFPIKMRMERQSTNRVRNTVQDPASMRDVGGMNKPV
Sequence of Kappa-type opioid receptor (Mus musculus, UniProt P33534) (P33534 whole entry): as above
Sequence of Kappa-type opioid receptor (Homo sapiens, UniProt P41145) (P41145 whole entry): as the sequence (P41145 whole entry, looked up) above
Sequence of Mu-type opioid receptor (Homo sapiens, UniProt P35372) (P35372 whole entry): as the sequence (P35372 whole entry, looked up) above
Sequence of Delta-type opioid receptor (Homo sapiens, UniProt P41143) (P41143 whole entry): as the sequence (P41143 whole entry, looked up) above

Regarding `COc1cccc2c1CC1(C2)C[C@@]2(O)C3Cc4ccc(O)c5c4C2(CCN3C)C(O5)C1=O` (stereo not given in full), the concentration for half-maximal inhibition (IC50) in the test filed under Cavia porcellus [1] stood at 148 nM; in the test listed under Mus musculus [2], 27 nM. In addition, the Ki in test [3] was > 3 µM; on Mu-type opioid receptor [4], 9.24 nM; in test [5] it was 5.49 nM.

As for `O=C1/C(=C/c2ccccc2)C[C@@]2(O)[C@H]3Cc4ccc(O)c5c4[C@@]2(CCN3CC2CC2)[C@H]1O5`, the ED50 ratio in test [6] was determined as 0.8; in test [7], 1.2; in test [8], 0.91; in [9], 7.2.

Regarding `COc1cccc2c1CC1(C2)C[C@@]2(O)C3Cc4ccc(O)c5c4C2(CCN3CC2CC2)C(O5)C1=O` (stereo not given in full), the IC50 ratio in test [10] was found to be 6.2; in [12], 13.7; in the test filed under Mus musculus [13], 85; in test [15], 35; in [16], 2.4. Besides, the values for the Max response in the test listed under Mus musculus [11] and in the test listed under Cavia porcellus [14] were -18% and -4.5%, respectively. The ED50 ratio in test [6] came to 2.5; in [7] it was 3.4; in [8], 4.3; in [9] it was 5.6. The Ki in test [3] is > 3 µM; at Mu-type opioid receptor [4], 0.44 nM; in [5] it was 0.028 nM.

Take `CN1CC[C@]23c4c5ccc(O)c4O[C@H]2C(=O)C2(Cc4ccccc4C2)C[C@@]3(O)[C@H]1C5` [SPIROINDANYLOXYMORPHONE]: the IC50 ratio in test [10] was 1.2; in test [16] it was 0.99. The Ki is 2.75 nM in test [17], > 3 µM in test [18] and 14.3 nM at Mu-type opioid receptor [19]. The compound also yielded an IC50 in the test filed under Mus musculus [2] of 23 nM. Moreover, the Max response in the test listed under Cavia porcellus [14] was 55%.

Regarding `CN1CCC23c4c5ccc(O)c4OC2C(=O)C2(Cc4cc6ccccc6cc4C2)C[C@@]3(O)C1C5` (stereo not given in full), the IC50 ratio worked out at 0.58 in test [10]; 1 in test [12]; 1.1 in the test listed under Mus musculus [13]; 1 in [15]; 1.2 in test [16]. For the same compound, the values for the Max response in the test filed under Mus musculus [11] and in the test filed under Cavia porcellus [14] were 57% and 13.4%, respectively. The ED50 ratio in test [6] came to 2; in test [7] it was 3; in test [8] it was 0.9; in test [9], 1.5. Further, the inhibitory constant (Ki) is 31.6 nM in test [20], > 3 µM in test [3] and 125 nM on Mu-type opioid receptor [4].

Turning to `O=C1[C@@H]2Oc3c(O)ccc4c3[C@@]23CCN(CC2CC2)[C@H](C4)[C@]3(O)CC12Cc1ccccc1C2`, the results for the Max response in the test filed under Mus musculus [11] and in the test filed under Cavia porcellus [14] were -8% and 16%, respectively. In addition, the IC50 ratio in the test filed under Mus musculus [13] was found to be 130. Moreover, the values for the Ki (in test [17]; in test [18]; at Mu-type opioid receptor [19]) were 0.25 nM, > 3 µM and 1.53 nM, respectively.

`O=C1C2Oc3c(O)ccc4c3C23CCN(CC2CC2)C(C4)[C@]3(O)CC12Cc1ccc3ccccc3c1C2` (stereo not given in full): the IC50 ratio in test [10] was determined as 1; in test [12] it was 25; in the test listed under Mus musculus [13], 25; in [15] it was 14.7; in [16], 1.7. Also, the figures for the Max response in the test filed under Mus musculus [11] and in the test filed under Cavia porcellus [14] were 14% and 13.9%, respectively.

For `O=C1C2Oc3c(O)ccc4c3C23CCN(CC2CC2)C(C4)[C@]3(O)CC12Cc1cc3ccccc3cc1C2` (stereo not given in full), the IC50 ratio in test [10] came out at 3.4; in test [12], 14.1; in the test filed under Mus musculus [13], 48; in test [15], 48; in test [16], 0.24. Further, the results for the Max response in the test filed under Mus musculus [11] and in the test filed under Cavia porcellus [14] were 4.9% and 52%, respectively. Besides, the ED50 ratio in test [6] is 0.8; in test [7], 0.8; in test [8], 1.5; in test [9], 4.4. In addition, the Ki is 1.03 µM in [3], 7.81 nM on Mu-type opioid receptor [4] and “Non-competitive inhibition” in test [5].

For the compound `O=C1C2Oc3c(O)ccc4c3C23CCN(CC2CC2)C(C4)[C@]3(O)CC12Cc1cccc3cccc(c13)C2` (stereo not given in full), the IC50 ratio in [10] came to 0.93; in test [12], 12.6; in the test listed under Mus musculus [13], 12.6; in test [15] it was 12.6; in [16] it was 0.78. Also, the values for the Max response in the test filed under Mus musculus [11] and in the test filed under Cavia porcellus [14] were 17.6% and 11.2%, respectively.

With `COc1ccc2c(c1)CC1(C2)C[C@@]2(O)C3Cc4ccc(O)c5c4C2(CCN3CC2CC2)C(O5)C1=O` (stereo not given in full), the IC50 ratio was determined as 6.9 in test [10]; 1.7 in test [12]; 11.8 in the test listed under Mus musculus [13]; 4.2 in test [15]; 2.8 in test [16]. Moreover, the Max response in the test listed under Mus musculus [11] was 0.6%; in the test filed under Cavia porcellus [14], -52%.
